Reference: ChEMBL document CHEMBL4732082, “Development of novel benzimidazole-derived neddylation inhibitors for suppressing tumor growth invitro and invivo” (Eur J Med Chem, 2021)

What was measured:
[1] = biological target: T1, NEDD8-activating enzyme E1 catalytic subunit (Homo sapiens, UniProt Q8TBC4); test: Inhibition of NAE (unknown origin)-mediated neddylation assessed as suppression of cullin1-Nedd8 adduct formation preincubated for 10 mins followed by ATP addition and measured after 30 mins by immunoblot analysis
T1 sequence (Q8TBC4 whole entry): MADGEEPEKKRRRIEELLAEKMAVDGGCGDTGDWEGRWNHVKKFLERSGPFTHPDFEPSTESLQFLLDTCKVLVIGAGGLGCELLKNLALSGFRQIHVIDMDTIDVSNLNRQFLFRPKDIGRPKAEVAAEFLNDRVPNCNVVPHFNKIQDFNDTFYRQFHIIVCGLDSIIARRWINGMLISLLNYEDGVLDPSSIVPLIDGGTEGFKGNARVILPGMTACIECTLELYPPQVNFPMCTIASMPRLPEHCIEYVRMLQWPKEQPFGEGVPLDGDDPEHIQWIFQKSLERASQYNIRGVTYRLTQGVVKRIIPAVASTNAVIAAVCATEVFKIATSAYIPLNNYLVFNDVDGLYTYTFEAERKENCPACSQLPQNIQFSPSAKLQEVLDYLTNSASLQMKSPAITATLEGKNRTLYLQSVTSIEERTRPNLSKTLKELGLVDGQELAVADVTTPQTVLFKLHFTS

[2] = Toxicity in nude mouse assessed as effect on body weight at 30 mg/kg, qd after 24 days; type: organism-based; details: in vivo, 576 h, time 24 day
Method in brief: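 Female nude mice were inoculated subcutaneously with 2×10^6 A549 cells in 0.1 mL PBS. At tumor volume 70–100 mm³, mice were randomized into 5 groups of 6. Dosing was ip or oral gavage, once daily on a 5-days-on/2-days-off schedule, with 10% 2-hydroxypropyl-β-cyclodextrin/water as vehicle control. Body weight and tumor volume were measured every two days; tumors were weighed at sacrifice. Significance by two-tailed Student's t-test.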

CCOc1nc2cccc(C(=O)OC(C)OC(=O)OC3CCCCC3)c2n1Cc1ccc(-c2ccccc2-c2nnn[nH]2)cc1 (configuration not stated) [CANDESARTAN CILEXETIL]
IC50 [1]: 16.4 µM
Activity [2]: Non-Toxic
